Results on eleven compounds are retold here after ChEMBL document CHEMBL3045489, “Synthesis, fungicidal activity, and QSAR of a series of 2-dichlorophenyl-3-triazolylpropyl ethers” (J Agric Food Chem, 2000).

In brackets after ≈: the same amount, converted by molar mass.

In test [1] the test system is Podosphaera fuliginea. In words: Fungicidal activity against Podosphaera fuliginea inoculated in […] placed in growth room after 24 hr incubation assessed as disease cure after 24 hr of inoculation. It is filed as functional.
Another test concerns Bipolaris maydis. In words: Antifungal activity against Cochliobolus heterostrophus assessed as inhibition of radial growth on potato dextrose. The test is classed as functional, organism-based. In a few lines: (§1)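 Radial growth inhibition on potato dextrose or Czapek agar across 100-0.1 mg L-1. ED50 calculated for each compound.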
A further test has as its system Ustilago maydis. In words: Antifungal activity against Ustilago maydis assessed as inhibition of radial growth on potato dextrose. The test is classed as functional, organism-based. Particulars: Mycosarcoma maydis.
For another test, the system named is Pyrenophora teres. The test is described as follows: Antifungal activity against Pyrenophora teres assessed as inhibition of radial growth on potato dextrose. It is filed as functional, organism-based.
Another test concerns Botrytis cinerea. The test is described as follows: Antifungal activity against Botryotinia fuckelianaassessed as inhibition of radial growth on potato dextrose. The test is classed as functional, organism-based. In a few lines: as §1
The test system of the next test is Oculimacula yallundae. The test is described as follows: Antifungal activity against Oculimacula yallundae assessed as inhibition of radial growth on potato dextrose. The test is classed as functional, organism-based. In a few lines: as §1
Test [2] relates to Podosphaera fuliginea. The test is described as follows: Fungicidal activity against Podosphaera fuliginea inoculated in […] placed in growth room after 24 hr incubation assessed as direct protection after 6 to 10 days. The test is classed as functional.
For another test, the system named is Cercospora beticola. The test is described as follows: Antifungal activity against Cercospora beticola assessed as inhibition of radial growth on potato dextrose. The test is classed as functional, organism-based. The procedure, abridged:
as §1

Another test has as its system Uromyces appendiculatus. The test is described as follows: Fungicidal activity against Uromyces appendiculatus inoculated in Phaseolus vulgaris placed in growth room after 24 hr incubation assessed as direct protection after 6 to 10 days. It is filed as functional. The procedure, abridged: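 Bean plants grown at 22 ± 1 °C, 80 ± 10% RH. Compound in acetone/water (1:4 v/v) with Tween 20 (0.4 mg mL-1) was sprayed on leaves until moist at 100 to 0.001 mg L-1. One day later leaves were inoculated with U. appendiculatus uredospores (1 × 10^5 spores mL-1), held 24 h at 22 ± 2 °C and 100% RH, then moved to the growth room. Scored at 6, 8 and 10 days as MIC.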

The test system of the next test is Fusarium graminearum. The test is described as follows: Antifungal activity against Fusarium graminearum assessed as inhibition of radial growth on potato dextrose. The test is classed as functional, organism-based. The procedure, abridged: as §1

In general, MIC refers to the lowest concentration that inhibits growth of the organism. The term EC50 denotes the concentration at which the effect is half-maximal. As to `Clc1ccc(C(COCc2ccc(-c3ccccc3)cc2)Cn2cncn2)c(Cl)c1` (racemic), the minimal inhibitory concentration (MIC) with Podosphaera fuliginea [1] was determined as 6 µg/mL (≈ 13.7 µM); with Podosphaera fuliginea [2] it was 10 µg/mL (≈ 22.8 µM); with Uromyces appendiculatus it was 28 µg/mL (≈ 63.9 µM). Further, the EC50 with Bipolaris maydis is 0.18 µg/mL (≈ 0.411 µM); in the test with Ustilago maydis, 0.03 µg/mL (≈ 0.0684 µM); in the test with Pyrenophora teres it was 0.55 µg/mL (≈ 1.25 µM); in the test on Botrytis cinerea, 2.8 µg/mL (≈ 6.39 µM); in the test on Oculimacula yallundae, 0.5 µg/mL (≈ 1.14 µM); in the test with Cercospora beticola it was 0.18 µg/mL (≈ 0.411 µM). Besides, the 50% effective concentration (EC50) with Fusarium graminearum was more than 200 µg/mL.

Turning to `Clc1ccc(C(COCc2ccc3ccccc3c2)Cn2cncn2)c(Cl)c1` (racemic), the EC50 in the test with Bipolaris maydis amounted to 0.15 µg/mL (≈ 0.364 µM); in the test on Ustilago maydis, 0.18 µg/mL (≈ 0.437 µM); in the test on Pyrenophora teres, 0.25 µg/mL (≈ 0.606 µM); in the test on Botrytis cinerea it was 2.8 µg/mL (≈ 6.79 µM); in the test with Oculimacula yallundae, 1 µg/mL (≈ 2.43 µM); in the test on Cercospora beticola it was 0.23 µg/mL (≈ 0.558 µM). For the same compound, the EC50 in the test with Fusarium graminearum came out at 130 µg/mL (≈ 315 µM). Moreover, the MIC in the test on Podosphaera fuliginea [2] came out at 50 µg/mL (≈ 121 µM); in the test on Uromyces appendiculatus, 120 µg/mL (≈ 291 µM).

With `Clc1ccc(C(COCCCc2ccccc2)Cn2cncn2)c(Cl)c1` (racemic), the EC50 in the test on Bipolaris maydis came out at 0.19 µg/mL (≈ 0.487 µM); with Ustilago maydis it was 0.15 µg/mL (≈ 0.384 µM); in the test on Pyrenophora teres, 1.3 µg/mL (≈ 3.33 µM); with Botrytis cinerea it was 2.3 µg/mL (≈ 5.89 µM); in the test with Oculimacula yallundae, 2.3 µg/mL (≈ 5.89 µM); in the test with Cercospora beticola it was 0.18 µg/mL (≈ 0.461 µM). In addition, the EC50 with Fusarium graminearum is 18 µg/mL (≈ 46.1 µM). For the same compound, the MIC was found to be 100 µg/mL (≈ 256 µM) with Podosphaera fuliginea [2] and 200 µg/mL (≈ 512 µM) in the test on Uromyces appendiculatus.

Consider `CC(C)=CCOCC(Cn1cncn1)c1ccc(Cl)cc1Cl` (racemic), for which the concentration for a half-maximal effect (EC50) with Bipolaris maydis was 0.13 µg/mL (≈ 0.382 µM); in the test on Ustilago maydis, 0.22 µg/mL (≈ 0.647 µM); in the test on Pyrenophora teres, 0.5 µg/mL (≈ 1.47 µM); in the test on Botrytis cinerea, 0.9 µg/mL (≈ 2.65 µM); in the test on Oculimacula yallundae it was 1 µg/mL (≈ 2.94 µM); with Cercospora beticola, 0.18 µg/mL (≈ 0.529 µM). In the test with Fusarium graminearum, the 50% effective concentration (EC50) was 40 µg/mL (≈ 118 µM). Also, the minimum inhibitory concentration (MIC) in the test on Podosphaera fuliginea [2] amounted to 100 µg/mL (≈ 294 µM); with Uromyces appendiculatus, 160 µg/mL (≈ 470 µM).

As to `C=C(Cn1cncn1)c1ccc(Cl)cc1Cl`, the MIC in the test with Podosphaera fuliginea [1] worked out at 1 µg/mL (≈ 3.94 µM); in the test on Podosphaera fuliginea [2] it was 8 µg/mL (≈ 31.5 µM); with Uromyces appendiculatus, 150 µg/mL (≈ 590 µM). Also, the 50% effective concentration (EC50) came out at 0.4 µg/mL (≈ 1.57 µM) with Bipolaris maydis; 0.8 µg/mL (≈ 3.15 µM) in the test on Ustilago maydis; 0.9 µg/mL (≈ 3.54 µM) in the test with Pyrenophora teres; 4.5 µg/mL (≈ 17.7 µM) in the test on Botrytis cinerea; 0.45 µg/mL (≈ 1.77 µM) with Oculimacula yallundae; 0.6 µg/mL (≈ 2.36 µM) in the test on Cercospora beticola. Moreover, the concentration for a half-maximal effect (EC50) in the test with Fusarium graminearum came to 2.9 µg/mL (≈ 11.4 µM).

For the compound `CC(C)(C)c1ccc(COCC(Cn2cncn2)c2ccc(Cl)cc2Cl)cc1` (racemic), the minimal inhibitory concentration (MIC) worked out at 10 µg/mL (≈ 23.9 µM) with Podosphaera fuliginea [1], 10 µg/mL (≈ 23.9 µM) with Podosphaera fuliginea [2] and 25 µg/mL (≈ 59.8 µM) in the test on Uromyces appendiculatus. In addition, the 50% effective concentration (EC50) worked out at 0.4 µg/mL (≈ 0.956 µM) in the test on Bipolaris maydis; 0.1 µg/mL (≈ 0.239 µM) in the test on Ustilago maydis; 0.8 µg/mL (≈ 1.91 µM) in the test on Pyrenophora teres; 3.8 µg/mL (≈ 9.08 µM) in the test on Botrytis cinerea; 1.2 µg/mL (≈ 2.87 µM) with Oculimacula yallundae; 0.28 µg/mL (≈ 0.669 µM) in the test on Cercospora beticola. In the test on Fusarium graminearum, the 50% effective concentration (EC50) was determined as 6.5 µg/mL (≈ 15.5 µM).

Take `OCCCOCC(Cn1cncn1)c1ccc(Cl)cc1Cl` (racemic): the half-maximal effective concentration (EC50) was 1.3 µg/mL (≈ 3.94 µM) in the test on Bipolaris maydis; 1 µg/mL (≈ 3.03 µM) in the test on Ustilago maydis; 8 µg/mL (≈ 24.2 µM) with Pyrenophora teres; 70 µg/mL (≈ 212 µM) in the test on Botrytis cinerea; 2.5 µg/mL (≈ 7.57 µM) in the test with Oculimacula yallundae; 1.7 µg/mL (≈ 5.15 µM) with Cercospora beticola. In the test on Fusarium graminearum, the EC50 amounted to 75 µg/mL (≈ 227 µM). Further, the MIC in the test with Podosphaera fuliginea [2] is more than 100 µg/mL; in the test with Uromyces appendiculatus, more than 200 µg/mL.

For the compound `Clc1ccc([C@@H](COCc2ccccc2)Cn2cncn2)c(Cl)c1`, the EC50 is 0.25 µg/mL (≈ 0.69 µM) in the test on Bipolaris maydis; 0.09 µg/mL (≈ 0.248 µM) in the test on Ustilago maydis; 0.35 µg/mL (≈ 0.966 µM) with Pyrenophora teres; 1.3 µg/mL (≈ 3.59 µM) with Botrytis cinerea; 0.6 µg/mL (≈ 1.66 µM) in the test with Oculimacula yallundae; 0.18 µg/mL (≈ 0.497 µM) in the test on Cercospora beticola. Further, the EC50 in the test with Fusarium graminearum was 13 µg/mL (≈ 35.9 µM). The MIC with Podosphaera fuliginea [2] is 100 µg/mL (≈ 276 µM); in the test with Uromyces appendiculatus, 50 µg/mL (≈ 138 µM).

For the compound `Clc1ccc(C(COC/C=C/c2ccccc2)Cn2cncn2)c(Cl)c1` (racemic), the EC50 in the test on Bipolaris maydis worked out at 0.18 µg/mL (≈ 0.464 µM); in the test with Ustilago maydis it was 0.1 µg/mL (≈ 0.258 µM); in the test with Pyrenophora teres it was 0.47 µg/mL (≈ 1.21 µM); in the test with Botrytis cinerea, 3 µg/mL (≈ 7.73 µM); in the test on Oculimacula yallundae it was 1.3 µg/mL (≈ 3.35 µM); in the test on Cercospora beticola, 0.2 µg/mL (≈ 0.515 µM). Moreover, in the test on Fusarium graminearum, the EC50 was found to be 40 µg/mL (≈ 103 µM). Further, the MIC was found to be 10 µg/mL (≈ 25.8 µM) in the test with Podosphaera fuliginea [2] and 140 µg/mL (≈ 361 µM) with Uromyces appendiculatus.

Take `Clc1ccc(C(COCc2ccc(OCc3cccc(OCc4ccccc4)c3)cc2)Cn2cncn2)c(Cl)c1` (racemic): the EC50 was 0.2 µg/mL (≈ 0.348 µM) in the test with Ustilago maydis; 1.3 µg/mL (≈ 2.26 µM) in the test on Pyrenophora teres; 25 µg/mL (≈ 43.5 µM) in the test with Botrytis cinerea; 1.8 µg/mL (≈ 3.13 µM) with Oculimacula yallundae; 0.9 µg/mL (≈ 1.57 µM) in the test with Cercospora beticola; more than 200 µg/mL in the test with Fusarium graminearum. Besides, the MIC in the test on Uromyces appendiculatus came to 140 µg/mL (≈ 244 µM).

For `Clc1ccc(C(COCc2ccc(OCc3ccccc3)cc2)Cn2cncn2)c(Cl)c1` (racemic), the concentration for a half-maximal effect (EC50) in the test on Bipolaris maydis is 0.15 µg/mL (≈ 0.32 µM); in the test on Ustilago maydis it was 0.14 µg/mL (≈ 0.299 µM); with Pyrenophora teres, 0.22 µg/mL (≈ 0.47 µM); in the test on Botrytis cinerea, 3.5 µg/mL (≈ 7.47 µM); with Oculimacula yallundae it was 0.5 µg/mL (≈ 1.07 µM); in the test with Cercospora beticola, 0.2 µg/mL (≈ 0.427 µM). Besides, in the test with Fusarium graminearum, the EC50 is more than 200 µg/mL. For the same compound, the MIC with Podosphaera fuliginea [2] is 10 µg/mL (≈ 21.4 µM); with Uromyces appendiculatus, 35 µg/mL (≈ 74.7 µM).
